# Active and inactive are the calls of the source.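 How the source made its calls, unless noted: active means fluorescence slope after compound addition differing from the mean of all tested samples at 99.7% confidence, mostly higher but some lower; inactive means the rest.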
# Legend:
# [1] = inhibitors of TNFa-induced NFkB p65 translocation, primary screen, imaging, HUVEC, MLSMR starter and 10KST1 sets (AID 438;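 active means inhibition above 20% together with a positive visual image hit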;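 further: compound added about 3h40 before a 20 min TNFalpha stimulation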;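 on inhibition: signal is the nuclear over cytoplasmic p65 intensity ratio per well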); settings: HUVEC TNFa-induced p65 nuclear translocation; cell count: measured here: nuclei count (cytotoxicity indicator), at 2.08 µM; inhibition: at 2 µM, stronger effect = higher value, 0% TNFa-plus-vehicle, 100% no-TNFa wells
# [2] = reduction of polyQ htt aggregates in cells – imaging, exon1htt(103Q)mCFP cells, high-content imaging, primary screen (AID 483;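 active means visual image review flags a hit and inhibition of aggregation exceeds 20%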;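 further: compound exposure lasted 3 days before fixation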;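 on nuclei count: percent of the per-plate median nuclei count of sample wells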); settings: exon1htt(103Q)mCFP cell line, aggregate imaging, at 2 µM; inhibition of aggregation: stronger effect = higher value; nuclei count: measured here: cell count, toxicity
# [3] = endothelial E-selectin expression blockers – imaging, HUVEC, immunofluorescence, MLSMR starter and 10KST1 sets, primary screen (AID 487;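 active means visually confirmed hit in the image check and inhibition above 20%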;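 on inhibition: signal is fraction of cell area covered by stained E-selectin grains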;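 on nuclei count: 100% = median nuclei count of all wells on the same plate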); settings: HUVEC TNFalpha-induced E-selectin immunofluorescence imaging, at 2 µM; inhibition: stronger effect = higher value; nuclei count: measured here: cell number, toxicity
# [4] = biological target: Voltage-gated potassium channel subunit beta-2 (Rattus norvegicus) (UniProt P62483); assay: inhibitors of rat Kvbeta2 reductase activity – biochemical, NADPH fluorescence, primary screen (AID 622;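 active means fluorescence slope higher than the sample average by over 3 SD, cut at about -0.22 in these data, passing the limit was not always enough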;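 further: slope of raw intensity against log time taken from 70 to 1610 s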); settings: recombinant KvBeta, 4-cyanobenzaldehyde reduction, at 10 µM, stronger effect = higher value
# [5] = biological target: Voltage-gated potassium channel subunit beta-2 (Rattus norvegicus) (UniProt P62483); assay: enhancers of rat Kvbeta2 NADPH turnover – biochemical, NADPH fluorescence, primary screen (AID 623;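 active means NADPH fluorescence slope more negative than the mean of all samples by about 3 SD, 99.7% confidence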;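 further: fluorescence intensity change per second fitted from 20 to 320 s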); settings: Recombinant KvBeta, NADPH fluorescence decrease slope, 10 min; at 10 µM; stronger effect = lower value
# [6] = biological target: Muscarinic acetylcholine receptor M4 (Homo sapiens) (UniProt P08173); assay: M4-linked GIRK flux change, two-sided – cell-based, HEK293 M4/GIRK, thallium flux, BTC-AM, M4 allosteric agonist project, primary screen (AID 625); settings: at 10 µM, actives lie on both sides;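 further: thallium influx through GIRK channels coupled to M4 in HEK293 cells with BTC-AM dye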
# How it was run: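 assay system = HEK293 cells with M4 receptor and GIRK channels | medium = pH 7.3 thallium assay buffer | doses = 10 µM final, single point | timing = cells overnight at 37 °C, BTC-AM loading 1 h, reads 2 min total | signal = BTC-AM fluorescence, 1 Hz kinetic reads | read-out = post-addition slope, 15–24 s, of baseline-normalized fluorescence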
# [7] = blockers of RIG-like receptor reporter activation – cell-based, Sendai virus stimulus, luciferase, 10K MLSCN set, TLR/RLR signaling modifier project, primary screen (AID 602276;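 active means inhibition at or above 50% at 10 µM; inactive means inhibition below 50%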;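 further: firefly luciferase from ISG56 promoter only with Renilla not read in this screen; 0% = Sendai virus plus DMSO and 100% = medium plus DMSO without virus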); settings: HEK293 RL24 IRF3 luciferase reporter, at 10 µM, stronger effect = higher value
# [8] = TLR3 IRF3 reporter activation blockers – cell-based, poly I:C stimulus, luciferase, 10K MLSCN set, primary screen (AID 602277;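 active means inhibition of the reporter signal at or above 50%; inactive means inhibition below 50%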); settings: HEK293-TLR3 RL24 IRF3 luciferase reporter, at 10 µM, stronger effect = higher value
# Voltage-gated potassium channel subunit beta-2 (Rattus norvegicus), sequence (P62483 whole entry, looked up): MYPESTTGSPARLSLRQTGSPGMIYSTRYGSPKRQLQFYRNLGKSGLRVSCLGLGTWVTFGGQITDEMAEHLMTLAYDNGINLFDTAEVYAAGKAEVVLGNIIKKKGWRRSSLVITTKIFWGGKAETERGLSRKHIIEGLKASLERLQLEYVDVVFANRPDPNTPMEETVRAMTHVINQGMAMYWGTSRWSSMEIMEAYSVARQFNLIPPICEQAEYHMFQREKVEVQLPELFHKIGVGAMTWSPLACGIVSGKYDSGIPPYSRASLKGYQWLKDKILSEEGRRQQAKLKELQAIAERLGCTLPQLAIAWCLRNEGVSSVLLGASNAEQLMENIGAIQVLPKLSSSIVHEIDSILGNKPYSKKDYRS
# Muscarinic acetylcholine receptor M4 (Homo sapiens), sequence (P08173 whole entry, looked up): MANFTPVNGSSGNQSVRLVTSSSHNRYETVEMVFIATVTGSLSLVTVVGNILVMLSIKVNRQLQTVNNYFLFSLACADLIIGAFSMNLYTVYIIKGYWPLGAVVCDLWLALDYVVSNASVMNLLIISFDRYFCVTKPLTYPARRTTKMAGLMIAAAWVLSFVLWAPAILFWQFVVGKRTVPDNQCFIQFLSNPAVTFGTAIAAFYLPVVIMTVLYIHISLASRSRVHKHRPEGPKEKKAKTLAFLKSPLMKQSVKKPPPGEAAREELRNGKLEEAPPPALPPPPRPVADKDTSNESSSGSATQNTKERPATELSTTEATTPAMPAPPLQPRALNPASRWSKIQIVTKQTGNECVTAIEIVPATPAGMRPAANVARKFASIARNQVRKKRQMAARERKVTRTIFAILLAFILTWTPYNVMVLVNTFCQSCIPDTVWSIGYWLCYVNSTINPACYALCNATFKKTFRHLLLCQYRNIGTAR
Structure (SMILES),cell count [1],inhibition [1],inhibition of aggregation [2],nuclei count [2],inhibition [3],nuclei count [3],fluorescence slope [4],NADPH fluorescence slope [5],fluorescence slope [6],inhibition [7],inhibition [8]
COc1cccc(NC(=O)Cc2nnc(SCC(=O)c3ccccc3)n2C)c1,454,9.7% (inactive),-12.5% (inactive),88.6%,-39.3% (inactive),91.8%,-0.5 (inactive),1.7e-05 (inactive),0.0063 (inactive),3.81% (inactive),10.1% (inactive)
CC(=O)C1=C(O)C(=O)N(Cc2cccnc2)C1c1ccccc1 (stereo not drawn),429,-2% (inactive),-8.8% (inactive),97.7%,-58.9% (inactive),115%,-0.537 (inactive),-2.4e-05 (inactive),0.00492 (inactive),6.76% (inactive),18.6% (inactive)
COc1cc(S(=O)(=O)N2CCOCC2)ccc1NC(=O)COC(=O)c1ccccn1,621,11.9% (inactive),-7.1% (inactive),126%,-45.4% (inactive),101%,-0.542 (inactive),-2.5e-05 (inactive),0.00554 (inactive),11.7% (inactive),20.5% (inactive)
COc1ccc(C(=O)CSc2nnc(CNc3ccc(C)cc3C)o2)cc1,606,-4.1% (inactive),3% (inactive),101%,-136% (inactive),199%,-0.469 (inactive),-8.4e-05 (inactive),0.00401 (inactive),14.6% (inactive),11.8% (inactive)
O=c1nc(N2CCCC2)nc(Nc2ccccc2)[nH]1,478,8.9% (inactive),-12.9% (inactive),112%,-62.6% (inactive),115%,-0.559 (inactive),-4e-05 (inactive),0.00545 (inactive),3.72% (inactive),3.61% (inactive)
Cc1nn(-c2ccc(F)cc2)c(C)c1NS(=O)(=O)c1ccc(Cl)cc1,307,4.2% (inactive),17.1% (inactive),89.1%,-56% (inactive),98.7%,-0.382 (inactive),-4.6e-05 (inactive),0.00631 (inactive),13.3% (inactive),18.8% (inactive)
O=C(O)C1CCCN1C(=O)Nc1ccc(F)cc1 (stereo not drawn),543,-32.6% (inactive),13.6% (inactive),91.3%,-32.7% (inactive),98.5%,-0.301 (inactive),-4.9e-05 (inactive),0.00613 (inactive),8.17% (inactive),10.2% (inactive)
O=C(OCC#CCSc1nc2ccccc2o1)c1ccco1,541,6.7% (inactive),-4.7% (inactive),111%,-7.3% (inactive),116%,-0.405 (inactive),1.4e-05 (inactive),0.00568 (inactive),-2.28% (inactive),-8.72% (inactive)
CCOc1ccccc1C(=O)NCCC(=O)O,326,-5.1% (inactive),-42.8% (inactive),91.6%,16% (inactive),118%,-0.505 (inactive),-0.00026 (inactive),0.00473 (inactive),-1.19% (inactive),-5.47% (inactive)
C=CCn1cc(C(=O)NCCOC)c(=O)c2cc(S(=O)(=O)N(CC)CC)ccc21,580,-15.8% (inactive),7.1% (inactive),81.2%,-11.3% (inactive),115%,-0.607 (inactive),1.4e-05 (inactive),0.00635 (inactive),7.34% (inactive),17.4% (inactive)
COc1ccc(C2c3c(-c4ccccc4O)n[nH]c3C(=O)N2CCc2ccc(OC)c(OC)c2)cc1 (stereo not drawn),644,-22.4% (inactive),17.2% (inactive),68.1%,-37.6% (inactive),114%,-0.616 (inactive),5.9e-06 (inactive),0.00748 (inactive),17.4% (inactive),21.5% (inactive)
O=C(O)CCNc1ccc2c(c1)OCCO2,510,-26.5% (inactive),10% (inactive),118%,-25.3% (inactive),116%,-0.348 (inactive),-3.8e-05 (inactive),0.00514 (inactive),4.8% (inactive),5.31% (inactive)
CCOc1ccccc1C(=O)NCCCn1ccnc1,469,5.5% (inactive),6.9% (inactive),96.2%,-89.5% (inactive),121%,-0.576 (inactive),-6.1e-05 (inactive),0.00757 (inactive),11.4% (inactive),8.04% (inactive)
Nc1nc(N)nc(-c2ccccc2)n1,402,6% (inactive),12% (inactive),91.3%,22.3% (inactive),102%,-0.599 (inactive),-3.3e-05 (inactive),0.00335 (inactive),13.8% (inactive),13.5% (inactive)
Cc1nc(CNS(=O)(=O)c2cc(C)c(C)cc2C)cs1,331,6.3% (inactive),-7.4% (inactive),109%,-13.2% (inactive),107%,-0.329 (inactive),-5.1e-05 (inactive),0.00703 (inactive),9.82% (inactive),10.7% (inactive)
COCCNC(=O)c1cc2c(-c3ccccc3F)nn(C)c2s1,401,-5.4% (inactive),-28.5% (inactive),96.8%,-12.9% (inactive),120%,-0.523 (inactive),-3.7e-06 (inactive),0.00439 (inactive),12.1% (inactive),-0.79% (inactive)
C#CC(CO)N(CCN(Cc1ccccc1)C(C#C)CO)Cc1ccccc1 (stereo not drawn),370,1.8% (inactive),-12.5% (inactive),104%,-29.5% (inactive),112%,-0.329 (inactive),-5.4e-05 (inactive),0.00458 (inactive),15.5% (inactive),20.6% (inactive)
Nc1nnc(SCC(=O)N2CCN(c3ccccc3)CC2)n1-c1ccccc1,774,-11.4% (inactive),2% (inactive),99.4%,-82% (inactive),111%,-0.572 (inactive),-3.7e-05 (inactive),0.00636 (inactive),10.7% (inactive),21.1% (inactive)
CSc1nsc(SCC(=O)N2CCc3ccccc32)n1,296,-3.5% (inactive),22.6% (inactive),83.6%,-98.3% (inactive),112%,-0.451 (inactive),1.5e-05 (inactive),0.005 (inactive),5.46% (inactive),-2.99% (inactive)
CCCC(=O)Nc1ccc(NC(=O)c2cccs2)cn1,425,6.7% (inactive),10.4% (inactive),106%,-445% (inactive),140%,-0.578 (inactive),-3.4e-05 (inactive),0.00548 (inactive),-12.8% (inactive),-57.7% (inactive)
Cc1[nH]c(=O)[nH]c(=O)c1S(=O)(=O)N(C)Cc1ccccc1,433,1.1% (inactive),-2.7% (inactive),110%,-90.2% (inactive),110%,-0.491 (inactive),3.7e-05 (inactive),0.00478 (inactive),3.97% (inactive),13.8% (inactive)
N#Cc1ccc(CSc2nnc(-c3cnccn3)o2)cc1,489,-15% (inactive),-20.4% (inactive),106%,-60.9% (inactive),105%,-0.555 (inactive),-5.1e-06 (inactive),0.00528 (inactive),2.28% (inactive),5.14% (inactive)
CC(C(=O)Oc1ccc2c(c1)OCO2)N1C(=O)c2ccccc2C1=O (stereo not drawn),790,-10.1% (inactive),9.8% (inactive),104%,-33.5% (inactive),101%,-0.609 (inactive),-2.3e-05 (inactive),0.00538 (inactive),23.3% (inactive),27.7% (inactive)
CC(=O)NC1=NC(=O)/C(=C/N2CCCCC2)S1,391,-4.7% (inactive),1.3% (inactive),105%,-11.8% (inactive),103%,-0.459 (inactive),-3.8e-05 (inactive),0.00493 (inactive),21.1% (inactive),16.4% (inactive)
CCC(=O)N1CCc2cc(S(=O)(=O)CCC(=O)Nc3ccc(C)c(F)c3)ccc21,565,2.7% (inactive),-3% (inactive),111%,-119% (inactive),136%,-0.504 (inactive),0.000146 (inactive),0.00659 (inactive),8.99% (inactive),14.5% (inactive)
Cc1ccc(C)c(OCC(O)CN2C(C)CCCC2C)c1 (stereo not drawn),379,0% (inactive),2.7% (inactive),93.8%,-71.2% (inactive),117%,-0.526 (inactive),5e-05 (inactive),0.00528 (inactive),13.4% (inactive),26.5% (inactive)
CC(=O)Nc1ccc(Cl)cc1C(=O)O,236,1.3% (inactive),-13.3% (inactive),74.7%,35.3% (inactive),74.6%,-0.519 (inactive),8e-06 (inactive),0.00503 (inactive),20.8% (inactive),16.7% (inactive)
Cc1cc(C)n2nc(S(=O)(=O)N(C)Cc3ccccc3)nc2n1,560,-10.1% (inactive),-1.6% (inactive),110%,-35.3% (inactive),116%,-0.313 (inactive),-3.3e-05 (inactive),0.00664 (inactive),-4.55% (inactive),8.01% (inactive)
